Compounds with a hit are over-represented: about 3.8% of the library has one in this group of screens.
RGS4 block = human RGS4 inhibition; P49798; HEK293 M3R/RGS4 inducible, Fluo-4 calcium flux; active compounds read high; triggered by carbachol at its EC20; B-score at 10 µM; hit rate 0.45% among 310,000; AID 463165;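 active = B-score, a plate-corrected calcium signal, over three deviations above library mean, with baseline fluorescence within five deviations of library mean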;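 also: RGS4 expression induced by doxycycline in cells with stable M3 receptor; B-score is computed from the integrated fluorescence ratio over baseline after carbachol; higher B-score means a larger calcium signal and so more RGS4 inhibition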
Target sequence (P49798 whole entry, looked up): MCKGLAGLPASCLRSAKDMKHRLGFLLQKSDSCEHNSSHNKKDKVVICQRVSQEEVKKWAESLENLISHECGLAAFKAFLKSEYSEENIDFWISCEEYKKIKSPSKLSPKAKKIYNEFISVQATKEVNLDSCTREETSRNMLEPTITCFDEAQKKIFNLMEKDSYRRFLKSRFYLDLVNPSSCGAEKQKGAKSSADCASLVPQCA
Lipid droplet = hepatic lipid droplet formation modulation | hit rate 0.4% among 240,000 | inhibition, % at 6.5 µM | AML12 mouse hepatocytes, oleate lipid droplets, BODIPY imaging;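 active = lipid droplet intensity inhibited by at least 50%, with more than 500 cells counted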
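Technique: fluorescence imaging, 20x objective, two fields per well / Assay system: AML12 hepatocytes (mouse) / Measure: % inhibition of lipid droplet signal / Doses: 6.5 µM single-point dosing / Incubation: overnight exposure / Reagent: 100 µM oleic acid challenge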
MrgX1 allo act = allosterically activates human MrgX1 receptor signaling; Q96LB2; MrgX1-HEK293, Fluo-4 calcium flux, FDSS; active compounds read high; B-score at 10 µM; hit rate 0.63% among 310,000; AID 588675;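 active = plate-corrected calcium response at least 3 library SD above typical, normal starting fluorescence, not activating the receptor alone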;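 also: compound read alongside a low EC10 to EC30 dose of BAM8-22 agonist; peak minus trough fluorescence over baseline measured at the second addition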
MrgX1 antagonist = human MrgX1 receptor antagonism, primary screen; hit rate 1.3% among 310,000; MRGX1-HEK293 calcium flux, Fluo-4, BAM8-22 antagonism; active compounds read low; Q96LB2; B-score at 10 µM;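 active = calcium-response B-score plate-corrected more than 3 library SD below zero, starting fluorescence within 5 deviations, no agonist response on first addition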;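 also: peak minus trough fluorescence over baseline after final BAM8-22 challenge near maximal dose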
MrgX1 agonist = activates human MrgX1 receptor signaling | Q96LB2 | MrgX1-HEK293 cells, Fluo-4 calcium fluorescence, agonist mode; active compounds read high | B-score at 10 µM | hit rate 0.44% among 310,000 | AID 588627;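 active = calcium response B-score plate-corrected fluorescence ratio at least 3 library SD, with starting fluorescence B-score inside 5 SD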
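Material: MrgX1-expressing HEK293 cells / Dosing: compound as first of three additions / Incubation: overnight seeding, then 1 h dark dye loading / Signal: Fluo-4 NW calcium fluorescence / Evaluation: B-scored fluorescence response ratio / Benchmarks: positive and negative control wells on each plate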
RGS4 act = RGS4 potentiation or activation. AID 463111. B-score at 10 µM. HEK293 M3R/inducible RGS4, carbachol calcium flux Fluo4; active compounds read low. hit rate 0.92% among 310,000;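 active = B-score of the integrated calcium signal more than 4 SD below the library mean, with starting fluorescence not abnormally high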;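 also: negative B-score means reduced calcium response which marks RGS4 activation or potentiation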
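Detection: kinetic calcium fluorescence imaging with Fluo4-AM dye, 2 µM / Material: HEK293 cells with stable M3R and inducible RGS4 / Schedule: recording 10 s baseline at 1 Hz, 100 s post-agonist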
RGS4 block valid = RGS4 inhibitor validation. shares compounds with RGS4 block. HEK293 M3R/RGS4, carbachol calcium Fluo-4 fluorescence; carbachol added at its EC20; 0 = buffer wells, 100 = carbachol control. calcium response, % at 10 µM. hit rate 65% among 1,700. AID 492999;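 active = duplicate-averaged calcium response above the buffer-only control mean plus 5 SD of those controls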;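 also: integrated fluorescence ratio F max minus min over baseline F0; higher response in RGS4-induced cells means RGS4 inhibition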
RGS4 uninduced = counter-screen for RGS4 inhibitors: effect in non-induced cells; shares compounds with RGS4 block; activity (percent), % at 10 µM; AID 493000; hit rate 20% among 1,900; HEK293 M3R non-induced, carbachol calcium Fluo-4; submaximal (EC20) carbachol stimulus; buffer wells 0%, carbachol control wells 100%; call rule not given here;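 also: RGS4 induction absent so cells express M3R without RGS4; higher means more calcium signal and flags a non-specific hit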
RGS4 inh ctr2 = second RGS4 inhibitor counter-screen in uninduced cells lacking carbachol | shares compounds with RGS4 block | HEK293 M3R/RGS4 non-induced, Fluo-4 calcium, no carbachol; normalised: buffer wells 0%, carbachol wells 100% | calcium response (agonist-mode artifact), % at 10 µM | hit rate 22% among 1,900;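 active = duplicate-averaged calcium rise in uninduced cells above buffer wells' mean plus 5 SD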
The depositor's hits bear a star; i = inactive; nt = not tested or not shown.

SMILES	RGS4 block	Lipid droplet	MrgX1 allo act	MrgX1 antagonist	MrgX1 agonist	RGS4 act	RGS4 block valid	RGS4 uninduced	RGS4 inh ctr2
C=CCn1c(O)c(/C=N/NC(=O)c2ccncc2)c(=O)[nH]c1=O	i	-8	i	i	i	i	nt	nt	nt
O=C(N/N=C/c1c(O)n(Cc2ccc(F)cc2)c(=O)[nH]c1=O)c1ccccc1	i	1	i	i	i	i	nt	i	i
O=[N+]([O-])c1ccc(N2CCOCC2)c2ccncc12	i	3	i	i	i	i	nt	nt	nt
O=C1NC(=O)C(=Cc2ccc(Sc3ccccc3)o2)C(=O)N1	9.9*	1	i	i	i	i	5.0%*	i	29%*
CCc1nc2ccccc2c(=O)n1-c1ccccc1[N+](=O)[O-]	i	-6	i	i	i	i	nt	nt	nt
CN1C(=O)C(c2ccc([N+](=O)[O-])cc2[N+](=O)[O-])C(=O)N(C)C1=O	i	4	i	i	i	i	nt	nt	nt
COc1cc(/C=C/[N+](=O)[O-])ccc1OC(=O)c1cccnc1	49*	0	i	i	i	i	113%*	45%*	26%*
O=C1NC(=O)C(=Cc2ccc(-c3ccc(Cl)cc3)o2)C(=O)N1	14*	0	i	i	i	i	16%*	i	8.5%*
C/C(=C\c1ccc(N(C)C)cc1)[N+](=O)[O-]	7.6*	nt	i	i	i	i	24%*	62%*	14%*
Cc1cc(C)nc(NS(=O)(=O)c2ccc(N=Cc3c(O)n(C)c(=O)n(C)c3=O)cc2)n1	i	1	i	i	i	i	nt	nt	nt
O=C(O)c1ccc(-[n+]2c(-c3ccccc3)cc(-c3ccccc3)cc2-c2ccccc2)cc1	i	nt	i	i	i	i	nt	nt	nt
C=CCN1C(=O)NC(=O)/C(=C/C=C/c2ccccc2)C1=O	5.3*	-13	nt	nt	nt	i	26%*	i	18%*
CC1CN(c2ccc([N+](=O)[O-])c(N3CCCCC3)c2)CCN1 (centres undefined)	i	2	i	i	i	i	nt	nt	nt
CN(C)c1ccc(/C=C/[N+](=O)[O-])cc1	19*	-9	i	i	i	i	54%*	i	76%*
CN1C(=O)/C(=C/c2ccc(Cl)s2)C(=O)NC1=S	9.9*	2	i	i	i	i	5.5%*	i	i
CCOC(=O)C1=C(N)Oc2ccccc2C12C(=O)N(CC(=O)OC)C(CC(=O)OC)=C2C(=O)OC (centres undefined)	i	nt	i	i	i	i	nt	nt	nt
Cc1cc(C)n(CCOC(=O)C2C(C=C(Cl)Cl)C2(C)C)n1 (centres undefined)	i	2	i	i	i	i	nt	nt	nt
CNc1cc(Cl)c2nonc2c1[N+](=O)[O-]	17*	-50	nt	nt	nt	i	54%*	i	i
O=C(N/N=C/c1c(O)n(Cc2ccccc2)c(=O)[nH]c1=O)c1ccncc1	i	4	i	i	i	i	nt	34%*	i
